Results published in publication PMC12690603 (Chemical Science, 2025).
Non-standard residues stand in square brackets, D forms with d. No end group written: not given here. βAla = NCCC(=O)O

Legend:
Assay type in all cases: biochemical
human SETD7 [1] = molecular target: T1, human SETD7 (Homo sapiens, UniProt Q8WTS6); assay: SETD7-catalysed methylation of H3 peptides, conversion by MALDI-TOF MS; conditions: SAM 30 µM; for methylation by SETD7 (conversion to methylated product): 13-mer peptide 10 µM, MALDI-TOF MS; for methylation by SETD7 in time-course: within 30 min
T1 sequence (Q8WTS6 1-366): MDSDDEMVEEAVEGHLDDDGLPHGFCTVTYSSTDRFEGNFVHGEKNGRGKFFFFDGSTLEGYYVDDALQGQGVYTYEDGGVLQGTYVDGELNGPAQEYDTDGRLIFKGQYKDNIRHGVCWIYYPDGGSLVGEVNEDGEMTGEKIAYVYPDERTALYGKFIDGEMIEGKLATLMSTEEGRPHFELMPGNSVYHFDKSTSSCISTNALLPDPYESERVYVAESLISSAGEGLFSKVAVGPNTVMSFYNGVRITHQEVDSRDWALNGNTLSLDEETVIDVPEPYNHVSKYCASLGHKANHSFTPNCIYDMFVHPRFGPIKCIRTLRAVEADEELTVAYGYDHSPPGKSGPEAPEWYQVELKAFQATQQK
How it was run: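 Recombinant human SETD7 (100 nM, 500 nM or 1 µM) was incubated with stapled or linear H3 peptide (10 µM) and SAM (30 µM) in 50 mM HEPES, 0.1 mM EDTA, 1 mM DTT, pH 8, at 37 °C with shaking at 750 rpm. Reactions were quenched with 10% (v/v) TFA at set times. Methylation (+14 Da) was measured by MALDI-TOF MS. % conversion came from peak areas. n = 2, standard deviations.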

human SETD7 [2] = molecular target: T1, human SETD7; assay: Steady-state kinetics of SETD7-catalysed methylation; conditions: for K m / k cat: peptide 1–150 µM, SETD7 50–300 nM, 10 or 20 min, MALDI-TOF MS, mean ± SD, SD; for K m / k cat / k cat/Km: SAM 30 µM, 37 °C, n = 3; for fold increase of kcat/Km compared to linear H3K4 (1): steady-state kinetics, relative to peptide 1; for k cat/Km: steady-state
How it was run: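 Recombinant human SETD7 (50–300 nM) added to start reactions containing H3 peptide (1–150 µM series) and SAM (30 µM). Incubated at 37 °C for 10 or 20 min with shaking, then quenched. MALDI-TOF MS was the read-out, with % methylation from integrated […] peak areas. Three independent experiments, SD. kcat/Km values were compared with the linear H3K4 reference peptide.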

human SETD1A = assay: SETD1A-catalysed methylation of 21-mer H3 peptides; conditions: 21-mer peptide 2 µM, SETD1A 1 µM, SAM 100 µM, pH 8.6, 37 °C, 3 h, n = 2
[3] = SETD7 500 nM, 50 mM HEPES, 0.1 mM EDTA, 1 mM DTT, pH 8.0, 37 °C, 1 h, n = 2
[4] = SETD7 100 nM, peptide 10 µM, 37 °C, n = 2

Substance: FRTKQEARKSTGG (also: sidechain bridge or staple (positions not given here)) [Peptide 9]
- methylation by SETD7 (conversion to methylated product) (human SETD7 [1]; SETD7 100 nM, 37 °C, 1 h): ~62%
- K m (human SETD7 [2]): 34.6 ± 9.78 µM
- k cat (human SETD7 [2]): 0.0493 ± 0.00517 s⁻¹
- fold increase of kcat/Km compared to linear H3K4 (1) (human SETD7 [2]): 6 fold
- k cat/Km (human SETD7 [2]): 1430 M⁻¹ s⁻¹

Substance: GRTKETARKSTGG (also: sidechain bridge or staple (positions not given here)) [Peptide 14]
- methylation by SETD7 (conversion to methylated product) (human SETD7 [1]; SETD7 1 µM, 37 °C, 3 h): < 5%

Substance: RTKQEARKSTGG (also: sidechain bridge or staple (positions not given here)) [Peptide 12]
- methylation by SETD7 (conversion to methylated product) (human SETD7 [1]; SETD7 1 µM, 37 °C, 3 h): ~75%

Substance: ARTKQDARKSTGG (also: sidechain bridge or staple (positions not given here)) [Peptide 5]
- methylation by SETD7 (conversion to methylated product) (human SETD7 [1]; SETD7 100 nM, 37 °C, 1 h): ~10%
- methylation by SETD7 (conversion to methylated product) (human SETD7 [1]; [3]): fully converted to methylated product
- K m (human SETD7 [2]): 12.5 ± 2.77 µM
- k cat (human SETD7 [2]): 0.031 ± 0.00233 s⁻¹
- fold increase of kcat/Km compared to linear H3K4 (1) (human SETD7 [2]): 10 fold
- k cat/Km (human SETD7 [2]): 2500 M⁻¹ s⁻¹

Substance: D-ARTKQEARKSTGG (sidechain bridge or staple) [Peptide 6]
- methylation by SETD7 (conversion to methylated product) (human SETD7 [1]; SETD7 100 nM, 37 °C, 1 h): ~89%
- methylation by SETD7 in time-course (human SETD7 [1]; [4]): ~90%
- K m (human SETD7 [2]): 10.4 ± 1.88 µM
- k cat (human SETD7 [2]): 0.23 ± 0.014 s⁻¹
- fold increase of kcat/Km compared to linear H3K4 (1) (human SETD7 [2]): 97 fold
- k cat/Km (human SETD7 [2]): 22200 M⁻¹ s⁻¹

Substance: ARTKQTARKSTGG [Peptide 1, reference compound]
- methylation/turnover in time-course at low enzyme concentration (in words) (human SETD7 [1]; SETD7 100 nM, peptide 10 µM, 37 °C, time-course): lack of H3K4 (1) methylation
- methylation by SETD7 (conversion to methylated product) (human SETD7 [1]; [3]): ~56%
- K m (human SETD7 [2]): 61.6 ± 12.6 µM
- k cat (human SETD7 [2]): 0.014 ± 0.0013 s⁻¹
- k cat/Km (human SETD7 [2]): 233 M⁻¹ s⁻¹

Substance: [βAla]RTKQEARKSTGG (also: sidechain bridge or staple (positions not given here)) [Peptide 11]
- methylation by SETD7 (conversion to methylated product) (human SETD7 [1]; SETD7 100 nM, 37 °C, 1 h): ~48%
- K m (human SETD7 [2]): 17.7 ± 3.15 µM
- k cat (human SETD7 [2]): 0.0495 ± 0.00317 s⁻¹
- fold increase of kcat/Km compared to linear H3K4 (1) (human SETD7 [2]): 12 fold
- k cat/Km (human SETD7 [2]): 2830 M⁻¹ s⁻¹

Substance: ARTKQEARKSTGG (also: sidechain bridge or staple (positions not given here)) [Peptide 4]
- methylation by SETD7 (conversion to methylated product) (human SETD7 [1]; [3]): ~63%

Substance: GRTKQTERKSTGG (also: sidechain bridge or staple (positions not given here)) [Peptide 15]
- methylation by SETD7 (conversion to methylated product) (human SETD7 [1]; SETD7 1 µM, 37 °C, 3 h): ~11%

Substance: AzaRTKQPraARKSTGG (sidechain bridge or staple) [Peptide 3]
- methylation by SETD7 (conversion to methylated product) (human SETD7 [1]; SETD7 1 µM, 37 °C, 3 h): ~95%
- K m (human SETD7 [2]): 36.2 ± 7.54 µM
- k cat (human SETD7 [2]): 0.0598 ± 0.0065 s⁻¹
- fold increase of kcat/Km compared to linear H3K4 (1) (human SETD7 [2]): 7 fold
- k cat/Km (human SETD7 [2]): 1650 M⁻¹ s⁻¹

Substance: 21-mer H3K4: longer linear H3K4 substrate peptide, residues 1–21 [reference compound]
- methylation by SETD7 (human SETD7 [1]; 21-mer peptide (residues 1–21) 10 µM, SETD7 500 nM, 37 °C, 3 h, n = 2): ~88%
- dimethylated product by SETD1A (human SETD1A): ~9%

Substance: GRTKQEARKSTGG [Peptide 16]
- methylation by SETD7 (conversion to methylated product) (human SETD7 [1]; SETD7 1 µM, 37 °C, 3 h): ~40%

Substance: VRTKQEARKSTGG (also: sidechain bridge or staple (positions not given here)) [Peptide 8]
- methylation by SETD7 (conversion to methylated product) (human SETD7 [1]; SETD7 100 nM, 37 °C, 1 h): ~64%
- K m (human SETD7 [2]): 34.1 ± 7.76 µM
- k cat (human SETD7 [2]): 0.0423 ± 0.00433 s⁻¹
- fold increase of kcat/Km compared to linear H3K4 (1) (human SETD7 [2]): 5 fold
- k cat/Km (human SETD7 [2]): 1230 M⁻¹ s⁻¹

Substance: GRTKQEARKSTGG (also: sidechain bridge or staple (positions not given here)) [Peptide 7]
- methylation by SETD7 (conversion to methylated product) (human SETD7 [1]; SETD7 100 nM, 37 °C, 1 h): ~96%
- methylation by SETD7 in time-course (human SETD7 [1]; [4]): ~90%
- K m (human SETD7 [2]): 1.84 ± 0.27 µM
- k cat (human SETD7 [2]): 0.046 ± 0.00283 s⁻¹
- fold increase of kcat/Km compared to linear H3K4 (1) (human SETD7 [2]): 110 fold
- k cat/Km (human SETD7 [2]): 25000 M⁻¹ s⁻¹

Substance: GGRTKQEARKSTGG (also: sidechain bridge or staple (positions not given here)) [Peptide 13]
- methylation by SETD7 (conversion to methylated product) (human SETD7 [1]; SETD7 1 µM, 37 °C, 3 h): ~91%

Substance: CRTKQCARKSTGG (also: sidechain bridge or staple (positions not given here)) [Peptide 2]
- methylation by SETD7 (conversion to methylated product) (human SETD7 [1]; SETD7 1 µM, 37 °C, 3 h): ~86%
